The text below walks through data of ChEMBL document CHEMBL4406800, “Discovery of Potent Protease-Activated Receptor 4 Antagonists with in Vivo Antithrombotic Efficacy” (J Med Chem, 2019).

Each structure is given as a SMILES string.

Data set [1] is described as follows: Stability in human liver microsomes assessed as parent compound remaining measured after 10 mins. The class given is ADME, Microsome. Background: Liver microsomes are vesicles of endoplasmic reticulum, rich in cytochrome P450 enzymes.
A short description of data set [2]: Clearance in rat at 2 mg/kg, po or 0.5 mg/kg, iv administered as infusion for 10 mins. The class given is ADME, organism-based. The following applies: in vivo.
Data set [3] is described as follows: Stability in rat liver microsomes assessed as parent compound remaining measured after 10 mins. The class given is ADME, Microsome. The following applies: read-out: Stability.
The nature of data set [4]: Oral bioavailability in rat at 2 mg/kg. The class given is ADME, organism-based. The following applies: in vivo. An outline of the steps:
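Rat dosing: iv 0.5 mpk as a 10 min infusion in 25/75 propylene glycol/PEG400 at 2 ml/kg. po 2 mpk in 5/5/90 EtOH/TPGS/PEG300 at 5 mL/kg.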

The nature of data set [5]: Half life in rat liver microsomes. The class given is ADME, Microsome.
Data set [6] in a line: Half life in human liver microsomes. The format is ADME, Microsome. As to conditions: microsomes.
A short description of data set [7]: Half life in rat at 2 mg/kg, po or 0.5 mg/kg, iv administered as infusion for 10 mins. The following applies: in vivo. The class given is ADME, organism-based.
Data set [8] in a line: Oral bioavailability in monkey at 2 mg/kg. The following applies: rhesus monkey, in vivo. The class given is ADME, organism-based, Macaca mulatta. Summed up: (§1)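 Dog and monkey dosing: iv 0.5 mpk as a 10 min infusion in PEG400 at 0.8 ml/kg. po 2 mpk in 40/60 TPGS/PEG400 at 0.5 mL/kg.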
Data set [9] concerns Cynomolgus monkey. The data set is described as follows: Antithrombotic activity in cynomolgus monkey electrolytic carotid artery thrombosis assessed as reduction in thrombus weight at 0.4 mg/kg, po administered via gavage measured after 1.5 hrs relative to control. The class given is functional, Macaca fascicularis. Also on record: scale not given: the % may be the effect or the level left. Summed up: (§2)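 Monkeys retired from earlier studies after a washout of at least 4 weeks, randomized to vehicle (n=8) or 0.4, 2 or 10 mg/kg (n=7 each). Dosed by oral gavage in 40/60 w/w TPGS/PEG400 at 2 ml/kg. Anesthetized and surgically prepared 1.5 h post-dose. Thrombosis and bleeding time measured in the same animal.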

Data set [10] deals with T1, Proteinase-activated receptor 4 (Homo sapiens) (UniProt Q96RI0).
T1 sequence (whole entry): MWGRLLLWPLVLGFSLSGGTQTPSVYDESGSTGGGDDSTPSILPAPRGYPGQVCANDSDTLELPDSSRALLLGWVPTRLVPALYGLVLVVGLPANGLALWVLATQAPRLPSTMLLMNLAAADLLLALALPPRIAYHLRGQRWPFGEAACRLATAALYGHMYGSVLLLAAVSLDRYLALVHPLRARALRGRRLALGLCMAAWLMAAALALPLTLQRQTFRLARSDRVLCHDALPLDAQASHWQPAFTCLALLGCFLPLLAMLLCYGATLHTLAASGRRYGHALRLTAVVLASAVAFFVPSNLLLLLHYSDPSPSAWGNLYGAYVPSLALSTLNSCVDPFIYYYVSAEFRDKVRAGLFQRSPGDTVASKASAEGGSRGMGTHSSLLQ
The data set is described as follows: Displacement of [3H]BMS-986120 from His-tagged human PAR4 expressed in HEK293 cell membranes assessed as dissociation rate constant measured after 2 hrs. On the technique in general: In a radioligand displacement assay an active substance lowers the binding of a labelled ligand.

Data set [11] is described as follows: Protein binding in mouse plasma. The class given is ADME, cell-free. The following applies: read-out: PPB (converted).
Data set [12] can be described thus: Toxicity in cynomolgus monkey assessed as prolongation of kidney bleeding time at 10 mg/kg, po administered via gavage measured up to 20 mins. The following applies: in vivo. The format is organism-based, Macaca fascicularis. An outline of the steps: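 Oral gavage at 10 mg/kg or vehicle (40/60 w/w TPGS/PEG400, 2 ml/kg) to monkeys, anesthetized 1.5 h later. Bleeding time taken by renal cortex incision: time until bleeding stopped with no re-bleeding for 30 s, monitored up to 20 min, done in triplicate.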

Data set [13] is described as follows: Protein binding in human plasma. The format is ADME, cell-free. As to conditions: read-out: PPB (converted).
The target of data set [14] is T1, Proteinase-activated receptor 4 (Homo sapiens). The data set is described as follows: Displacement of [3H]BMS-986120 from His-tagged human PAR4 expressed in HEK293 cell membranes assessed as association rate constant. Summed up: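 HEK293 membranes expressing PAR4. Association kinetics measured; values are mean ± standard deviation, n = 3.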
A short description of data set [15]: Oral bioavailability in dog at 2 mg/kg. As to conditions: in vivo. The class given is ADME, organism-based, Canis lupus familiaris. An outline of the steps:
as §1

The subject of data set [16] is Cynomolgus monkey. The data set is described as follows: Antithrombotic activity in cynomolgus monkey electrolytic carotid artery thrombosis assessed as reduction in thrombus weight at 2 mg/kg, po administered via gavage measured after 1.5 hrs relative to control. The class given is functional, Macaca fascicularis. Also on record: scale not given: the % may be the effect or the level left. Summed up: as §2

Data set [17] is described as follows: Half life in dog liver microsomes. The format is ADME, Canis lupus familiaris, Microsome.
The nature of data set [18]: Half life in dog at 2 mg/kg, po or 0.5 mg/kg, iv administered as infusion for 10 mins. The class given is ADME, organism-based, Canis lupus familiaris. As to conditions: in vivo. Summed up:
as §1

Data set [19] in a line: Clearance in monkey at 2 mg/kg, po or 0.5 mg/kg, iv administered as infusion for 10 mins. The format is ADME, organism-based, Macaca mulatta. The following applies: rhesus monkey, in vivo. Summed up:
as §1

Data set [20] is described as follows: Half life in monkey liver microsomes. The format is ADME, Macaca mulatta, Microsome. The following applies: rhesus monkey.
The test system of data set [21] is Cynomolgus monkey. The data set is described as follows: Antithrombotic activity in cynomolgus monkey electrolytic carotid artery thrombosis assessed as reduction in thrombus weight at 10 mg/kg, po administered via gavage measured after 1.5 hrs relative to control. The class given is functional, Macaca fascicularis. Also on record: scale not given: the % may be the effect or the level left. An outline of the steps:
as §2

The target of data set [22] is T2, Nuclear receptor subfamily 1 group I member 2 (Homo sapiens, UniProt O75469).
T2 sequence (O75469 whole entry): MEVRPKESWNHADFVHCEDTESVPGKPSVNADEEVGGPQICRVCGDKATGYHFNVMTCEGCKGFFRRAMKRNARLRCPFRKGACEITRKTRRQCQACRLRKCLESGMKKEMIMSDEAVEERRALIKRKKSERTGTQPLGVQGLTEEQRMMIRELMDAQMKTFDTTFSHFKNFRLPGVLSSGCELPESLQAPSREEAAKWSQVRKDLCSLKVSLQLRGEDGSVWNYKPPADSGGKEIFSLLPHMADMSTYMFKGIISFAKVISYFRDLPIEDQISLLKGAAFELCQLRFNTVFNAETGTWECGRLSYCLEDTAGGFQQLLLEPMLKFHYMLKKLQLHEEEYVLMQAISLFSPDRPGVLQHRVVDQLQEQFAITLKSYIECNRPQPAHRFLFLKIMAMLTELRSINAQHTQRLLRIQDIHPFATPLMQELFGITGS
The data set is described as follows: Activation of human PXR. The format is ADME.

A short description of data set [23]: Half life in monkey at 2 mg/kg, po or 0.5 mg/kg, iv administered as infusion for 10 mins. The format is ADME, organism-based, Macaca mulatta. The following applies: rhesus monkey, in vivo. An outline of the steps: as §1
The target of data set [24] is T3, Proteinase-activated receptor 1 (Homo sapiens, UniProt P25116).
T3 sequence (P25116 whole entry): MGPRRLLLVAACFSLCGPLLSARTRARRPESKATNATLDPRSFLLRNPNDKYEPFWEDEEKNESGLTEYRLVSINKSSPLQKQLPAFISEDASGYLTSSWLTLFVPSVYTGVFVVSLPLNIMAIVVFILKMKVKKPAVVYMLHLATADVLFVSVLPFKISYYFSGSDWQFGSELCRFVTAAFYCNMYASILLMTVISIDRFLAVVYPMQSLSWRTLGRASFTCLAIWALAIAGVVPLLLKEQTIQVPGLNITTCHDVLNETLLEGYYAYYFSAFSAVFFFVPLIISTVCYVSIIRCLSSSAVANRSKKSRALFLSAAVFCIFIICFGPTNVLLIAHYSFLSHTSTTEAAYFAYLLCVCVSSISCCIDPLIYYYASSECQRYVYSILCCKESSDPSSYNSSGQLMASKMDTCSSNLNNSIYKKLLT
Put plainly: Antagonist activity at PAR1 in human platelet rich plasma assessed as inhibition of SFFLRR-induced platelet aggregation preincubated for 5 mins followed by SFFLRR addition.

Data set [25] can be described thus: Clearance in dog at 2 mg/kg, po or 0.5 mg/kg, iv administered as infusion for 10 mins. The following applies: in vivo. The class given is ADME, organism-based, Canis lupus familiaris. An outline of the steps: as §1
For data set [26], the target named is CYP450 (isoform not stated) (Homo sapiens, UniProt P04798+P05177+P05181+P08684+P10632+P10635+P11509+P11712+P13584+P20813+P20815+P20853+P24462+P24903+P33260+P33261+P51589+P78329+P98187+Q02928+Q08477+Q16678+Q16696+Q5TCH4+Q6VVX0+Q7Z449+Q8TAV3+Q96SQ9+Q9HB55). The data set is described as follows: Inhibition of CYP450 in human liver microsomes. The class given is ADME.

A short description of data set [27]: Protein binding in dog plasma. As to conditions: read-out: PPB. The class given is ADME, cell-free, Canis lupus familiaris.
The nature of data set [28]: Protein binding in rat plasma. The class given is ADME, cell-free. As to conditions: read-out: PPB (converted).
Data set [29] concerns Cynomolgus monkey. The data set is described as follows: Antithrombotic activity in cynomolgus monkey electrolytic carotid artery thrombosis assessed as reduction in thrombus weight administered via oral gavage measured after 1.5 hrs. The format is functional, organism-based. As to conditions: Macaca fascicularis. An outline of the steps: as §2
The nature of data set [30]: Protein binding in monkey plasma. The class given is ADME, cell-free, Macaca mulatta. As to conditions: rhesus monkey, read-out: PPB.
For a further data set, the target named is hERG (KCNH2) (Homo sapiens, UniProt Q12809). Put plainly: Inhibition of human ERG at 10 uM by patch clamp method. (In patch-clamp work, channel activity is measured electrically.)
hERG (KCNH2), sequence (Q12809 whole entry): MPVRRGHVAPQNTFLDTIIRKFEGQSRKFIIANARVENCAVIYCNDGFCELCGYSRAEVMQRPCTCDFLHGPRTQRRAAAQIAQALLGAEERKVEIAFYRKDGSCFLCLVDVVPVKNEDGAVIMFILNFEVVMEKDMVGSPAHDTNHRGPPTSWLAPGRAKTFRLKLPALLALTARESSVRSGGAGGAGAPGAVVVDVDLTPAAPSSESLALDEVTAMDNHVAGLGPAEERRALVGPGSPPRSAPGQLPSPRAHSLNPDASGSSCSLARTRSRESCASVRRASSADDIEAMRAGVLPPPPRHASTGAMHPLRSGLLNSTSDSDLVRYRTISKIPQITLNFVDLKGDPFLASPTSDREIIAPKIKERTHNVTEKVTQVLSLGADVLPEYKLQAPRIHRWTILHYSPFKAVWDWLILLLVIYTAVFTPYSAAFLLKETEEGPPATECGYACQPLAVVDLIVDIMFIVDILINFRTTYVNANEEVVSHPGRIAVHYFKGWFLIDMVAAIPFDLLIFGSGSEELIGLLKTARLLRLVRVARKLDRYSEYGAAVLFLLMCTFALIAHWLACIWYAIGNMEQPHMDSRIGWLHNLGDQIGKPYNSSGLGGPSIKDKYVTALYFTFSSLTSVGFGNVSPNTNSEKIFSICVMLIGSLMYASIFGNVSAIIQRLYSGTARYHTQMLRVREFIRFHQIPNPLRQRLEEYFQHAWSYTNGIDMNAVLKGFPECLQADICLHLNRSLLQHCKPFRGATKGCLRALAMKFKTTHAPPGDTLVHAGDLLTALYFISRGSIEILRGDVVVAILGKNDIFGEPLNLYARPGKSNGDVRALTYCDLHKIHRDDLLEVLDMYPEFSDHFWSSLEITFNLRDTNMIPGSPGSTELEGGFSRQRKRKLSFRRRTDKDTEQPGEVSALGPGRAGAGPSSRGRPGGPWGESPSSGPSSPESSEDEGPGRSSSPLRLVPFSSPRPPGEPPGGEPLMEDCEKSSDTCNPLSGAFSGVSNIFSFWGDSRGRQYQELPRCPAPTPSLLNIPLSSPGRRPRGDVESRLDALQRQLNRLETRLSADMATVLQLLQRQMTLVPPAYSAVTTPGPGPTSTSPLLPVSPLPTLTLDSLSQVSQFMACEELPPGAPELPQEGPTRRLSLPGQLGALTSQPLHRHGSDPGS
Data set [31] is described as follows: Half life in mouse liver microsomes. The class given is ADME, Microsome.

On to `COc1cc(OC)c2cc(-c3cn4nc(OC)sc4n3)oc2c1`, for which the Stability in data set [1] (microsomes, 10 min) came to 86%. In [2], this compound gave a clearance of 33 mL/min/kg. The remaining at 10 min in [3] amounted to 70%. Further, in data set [4], the bioavailability stood at 1%. Also, the figures for the half-life in data set [5] and in data set [7] were 0.367 h and 3.2 h, respectively. This compound also had a t1/2 in [6] of 0.283 h.

Consider `COc1cc(OCc2cccc(OCc3ccccc3)c2)c2cc(-c3cn4nc(OC)sc4n3)oc2c1`, for which the values for the bioavailability in [8], in [15] and in [4] were 11%, 26% and 11%, respectively. Also, the Activity with Cynomolgus monkey [9] was 9%; in data set [12] it was “Non-Toxic”; in the data set on Cynomolgus monkey [16] it was 38%; in the data set on Cynomolgus monkey [21], 38%; in the data set on Cynomolgus monkey [29] it was “Dose-dependent effect”. In addition, the remaining at 10 min turned out to be 85% in [1] (liver microsomes, read-out: Stability) and 76% in data set [3]. Further, the K in [10] was determined as 0.013 min⁻¹; in data set [14] it was 66700 M⁻¹ s⁻¹. Also, the clearance turned out to be 10 mL/min/kg in data set [2], 5.2 mL/min/kg in data set [19] and 1.6 mL/min/kg in data set [25]. Further, the fraction unbound in [11] was 0.005; in data set [13], 0.004; in data set [27], at most 0.002; in [28] it was 0.002; in [30], below 0.002. In addition, the half-life in data set [17] was 1.67 h; in [18], 7 h; in [20], 0.8 h; in [23] it was 6.2 h; in data set [7], 6.9 h; in data set [31] it was 2 h. In data set [22], this compound showed an EC50 above 50 µM. The values for the concentration for half-maximal inhibition (IC50) in data set [24] and in data set [26] were above 30 µM and above 40 µM, respectively. On hERG (KCNH2), this compound returned an inhibition at 10 µM of at most 10%.

In general, bioavailability refers to the share of a dose that reaches the circulation, judged against a reference dose that is usually intravenous. For orientation: half-life means how long it takes for the measured level to halve. The EC50 is the concentration at which the effect is half-maximal. As usually defined, the IC50 is the concentration needed to halve the response being measured. For orientation: inhibition means the drop in the measured response relative to a control, in per cent.
